Results: ChEMBL document CHEMBL1150942, “Anti-AIDS agents. 30. Anti-HIV activity of oleanolic acid, pomolic acid, and structurally related triterpenoids” (J Nat Prod, 1998)
Converted amounts (≈) assume the structure as drawn.

What was measured:
[1] = Therapeutic index, ratio of IC50 for human H9 cells to EC50 for HIV1 3B; type: cell-based; conditions: for selectivity ratio: H9 cells (cytotoxicity IC50) and HIV-1 3B (antiviral EC50)
Procedure, shortened: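 TI calculated as IC50 (Coulter counts of mock-infected cells after 4 days) divided by EC50 (day-4 supernatant p24 ELISA of infected cells). Both were read from the same 4-day plates.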

H9 cells (Homo sapiens) = test: Cytotoxicity against human H9 cells after 4 days
[2] = tested on: Human immunodeficiency virus 1; test: Inhibition of HIV-1 replication in acutely infected human H9 cells after 4 days; conditions: H9, 96 h
[3] = tested on: Human immunodeficiency virus 1; test: Antiviral activity against HIV1 in human H9 cells after 4 days; conditions: h9, 96 h
[4] = Homo sapiens, H9, 96 h, read-out: IC50

Q: What does the source list for `CC1(C)CC[C@]2(C(=O)O)CC[C@]3(C)C(=CC[C@@H]4[C@@]5(C)CC[C@H](OC(=O)CC(C)(C)C(=O)O)C(C)(C)[C@@H]5CC[C@]43C)[C@@H]2C1`?
A: selectivity ratio [1]: 22400; IC50 (H9 cells (Homo sapiens); [4]): 11.2 µg/mL (≈ 19.2 µM)

Q: With `CC(C)(CC(=O)O)CC(=O)O[C@H]1CC[C@]2(C)[C@H]3CC=C4[C@@H]5CC(C)(C)CC[C@]5(C(=O)O)CC[C@@]4(C)[C@]3(C)CC[C@H]2C1(C)C` as the molecule, how does the selectivity ratio [1] read?
A: 9.3

Q: And the IC50 (H9 cells (Homo sapiens); [4])?
A: 14.2 µg/mL (≈ 23.7 µM)

Q: What does the source list for `CC1(C)CC[C@]2(C(=O)O)CC[C@]3(C)C(=CC[C@@H]4[C@@]5(C)CC[C@H](OC(=O)CCCC(=O)O)C(C)(C)[C@@H]5CC[C@]43C)[C@@H]2C1`?
A: selectivity ratio [1]: 2.1; IC50 (H9 cells (Homo sapiens); [4]): 14.6 µg/mL (≈ 25.6 µM)

Q: For `CC1(C)CC[C@]2(C(=O)O)CC[C@]3(C)C(=CC[C@@H]4[C@@]5(C)CC[C@H](OC(=O)CC6(CC(=O)O)CCCC6)C(C)(C)[C@@H]5CC[C@]43C)[C@@H]2C1`, which selectivity ratio [1] is on record?
A: 3.9

Q: And the IC50 (H9 cells (Homo sapiens); [4])?
A: 4.7 µg/mL (≈ 7.52 µM)

Q: Which selectivity ratio [1] does the source give for `CC[C@@](C)(CC(=O)O)CC(=O)O[C@H]1CC[C@]2(C)[C@H]3CC=C4[C@@H]5CC(C)(C)CC[C@]5(C(=O)O)CC[C@@]4(C)[C@]3(C)CC[C@H]2C1(C)C` here?
A: 4.1

Q: What about the IC50 (H9 cells (Homo sapiens); [4]) of the same molecule?
A: 4.4 µg/mL (≈ 7.18 µM)

Q: And the EC50 [2]?
A: 1.1 µg/mL (≈ 1.79 µM)

Q: Which results are given for `C[C@@H]1CC[C@]2(C(=O)O)CC[C@]3(C)C(=CC[C@@H]4[C@@]5(C)[C@H](O)C(=O)[C@H](O)C(C)(C)[C@@H]5CC[C@]43C)[C@@H]2[C@]1(C)O`?
A: IC50 (H9 cells (Homo sapiens); [4]): 40 µg/mL (≈ 79.6 µM); Activity [3]: Not Active

Q: What does the source list for `C[C@@H]1CC[C@]2(C(=O)O)CC[C@]3(C)C(=CC[C@@H]4[C@@]5(C)CC(=O)[C@H](O)C(C)(C)[C@@H]5CC[C@]43C)[C@@H]2[C@]1(C)O`?
A: selectivity ratio [1]: 2; IC50 (H9 cells (Homo sapiens); [4]): 40 µg/mL (≈ 82.2 µM); EC50 [2]: 20 µg/mL (≈ 41.1 µM)

Q: Which results are given for `CC1(C)CC[C@]2(C(=O)[O-])CC[C@]3(C)C(=CC[C@@H]4[C@@]5(C)CC[C@H](O)C(C)(C)[C@@H]5CC[C@]43C)[C@@H]2C1.[K+]`?
A: Ratio IC50/EC50 ([1]; h9): 68.6; IC50 (H9 cells (Homo sapiens); [4]): 34.3 µg/mL; EC50 [2]: 0.5 µg/mL

Q: Which results are given for `CC1(C)CC[C@]2(C(=O)O)CC[C@]3(CO)C(=CC[C@@H]4[C@@]5(C)CC[C@H](O)C(C)(C)[C@@H]5CC[C@]43C)[C@@H]2C1`?
A: selectivity ratio [1]: 5.7; IC50 (H9 cells (Homo sapiens); [4]): 25 µg/mL (≈ 52.9 µM); EC50 [2]: 4.4 µg/mL (≈ 9.31 µM)

Q: Which IC50 (H9 cells (Homo sapiens); [4]) does the source give for `CC1(C)CC[C@]2(C(=O)O)CC[C@]3(C)C(=CC[C@@H]4[C@@]5(C)CC[C@H](OC(=O)COCC(=O)O)C(C)(C)[C@@H]5CC[C@]43C)[C@@H]2C1` here?
A: 22.1 µg/mL (≈ 38.6 µM)

Q: What about the Activity [3] of the same molecule?
A: Not Active

Q: Which IC50 (H9 cells (Homo sapiens); [4]) does the source give for `CC1(C)CC[C@]2(C(=O)O)CC[C@]3(C)C(=CC[C@@H]4[C@@]5(C)CC[C@H](OC(=O)C(C)(C)CC(=O)O)C(C)(C)[C@@H]5CC[C@]43C)[C@@H]2C1` here?
A: 9.7 µg/mL (≈ 16.6 µM)

Q: And the Activity [3]?
A: Not Active

Q: What does the source list for `C[C@@H](CC(=O)O)CC(=O)O[C@H]1CC[C@]2(C)[C@H]3CC=C4[C@@H]5CC(C)(C)CC[C@]5(C(=O)O)CC[C@@]4(C)[C@]3(C)CC[C@H]2C1(C)C`?
A: selectivity ratio [1]: 3.3; IC50 (H9 cells (Homo sapiens); [4]): 27.5 µg/mL (≈ 47 µM); EC50 [2]: 8.3 µg/mL (≈ 14.2 µM)

Q: With `C[C@@H]1CC[C@]2(C(=O)O)CC[C@]3(C)C(=CC[C@@H]4[C@@]5(C)[C@H](O)[C@@H](O)[C@@H](O)C(C)(C)[C@@H]5CC[C@]43C)[C@@H]2[C@]1(C)O` as the molecule, how does the selectivity ratio [1] read?
A: > 2.9

Q: What about the IC50 (H9 cells (Homo sapiens); [4]) of the same molecule?
A: > 100 µg/mL

Q: What about the EC50 [2] of the same molecule?
A: 35 µg/mL (≈ 69.3 µM)

Q: Which IC50 (H9 cells (Homo sapiens); [4]) does the source give for `C[C@@H]1CC[C@]2(C(=O)O)CC[C@]3(C)C(=CC[C@@H]4[C@@]5(C)[C@H](O)[C@H](O)[C@H](O)C(C)(C)[C@@H]5CC[C@]43C)[C@@H]2[C@]1(C)O` here?
A: > 20 µg/mL

Q: And the Activity [3]?
A: Not Active

Q: For `CC1(C)CC[C@]2(C(=O)O)CC[C@]3(C)C(=CC[C@@H]4[C@@]5(C)C[C@@H](O)[C@H](O)[C@@](C)(CO)[C@@H]5CC[C@]43C)[C@@H]2C1` (stereo in doubt; 2) [ARJUNOLIC ACID], which IC50 (H9 cells (Homo sapiens); h9) is on record?
A: 8 µg/mL (≈ 16.4 µM)

Q: What does the source list for `CC1(C)CC[C@]2(C(=O)O)CC[C@]3(C)C(=CC[C@@H]4[C@@]5(C)C[C@@H](O)[C@H](O)[C@@](C)(CO)[C@@H]5CC[C@]43C)[C@@H]2C1` (stereo in doubt; 3) [ARJUNOLIC ACID]?
A: IC50 (H9 cells (Homo sapiens); h9): 36 µg/mL (≈ 73.7 µM); EC50 [2]: 15 µg/mL (≈ 30.7 µM)

Q: Which results are given for `C=C(C)[C@@H]1CC[C@]2(C(=O)O)CC[C@]3(C)[C@H](CC[C@@H]4[C@@]5(C)C[C@@H](O)[C@H](O)C(C)(C)[C@@H]5CC[C@]43C)[C@@H]12` [ALPHITOLIC ACID]?
A: selectivity ratio [1]: 0.25; IC50 (H9 cells (Homo sapiens); [4]): 4 µg/mL (≈ 8.46 µM); EC50 [2]: 20 µg/mL (≈ 42.3 µM)

Q: For `C[C@H]1[C@H](C)CC[C@]2(C(=O)O)CC[C@]3(C)C(=CC[C@@H]4[C@@]5(C)C[C@@H](O)[C@H](O)[C@@](C)(CO)[C@@H]5CC[C@]43C)[C@H]12` [ASIATIC ACID], which IC50 (H9 cells (Homo sapiens); [4]) is on record?
A: 9 µg/mL (≈ 18.4 µM)

Q: And the Activity [3]?
A: Not Active

Q: For `C[C@H]1[C@H](C)CC[C@]2(C(=O)O)CC[C@]3(C)C(=CC[C@@H]4[C@@]5(C)C[C@@H](O)[C@H](O)C(C)(C)[C@@H]5CC[C@]43C)[C@H]12` [COROSOLIC ACID], which selectivity ratio [1] is on record?
A: 2

Q: What about the IC50 (H9 cells (Homo sapiens); [4]) of the same molecule?
A: 8 µg/mL (≈ 16.9 µM)

Q: What about the EC50 [2] of the same molecule?
A: 4 µg/mL (≈ 8.46 µM)

Q: For `C[C@@H]1CC[C@]2(C(=O)O)CC[C@]3(C)C(=CC[C@@H]4[C@@]5(C)C[C@@H](O)[C@@H](O)C(C)(C)[C@@H]5CC[C@]43C)[C@@H]2[C@]1(C)O` [EUSCAPHIC ACID], which IC50 (H9 cells (Homo sapiens); [4]) is on record?
A: 37.5 µg/mL (≈ 76.7 µM)

Q: And the Activity [3]?
A: Not Active

Q: Which results are given for `CC1(C)CC[C@]2(C(=O)O)CC[C@]3(C)C(=CC[C@@H]4[C@@]5(C)CC[C@H](OC(=O)CCC(=O)O)C(C)(C)[C@@H]5CC[C@]43C)[C@@H]2C1` [OLEANOLIC ACID 3-O-SUCCINATE]?
A: selectivity ratio [1]: 1.1; IC50 (H9 cells (Homo sapiens); [4]): 6.5 µg/mL (≈ 11.7 µM); EC50 [2]: 6.1 µg/mL (≈ 11 µM)

Q: For `CC1(C)CC[C@]2(C(=O)O)CC[C@]3(C)C(=CC[C@@H]4[C@@]5(C)CC[C@H](O)C(C)(C)[C@@H]5CC[C@]43C)[C@@H]2C1` [OLEANOLIC_ACID], which IC50 (H9 cells (Homo sapiens); [4]) is on record?
A: 21.8 µg/mL (≈ 47.7 µM)

Q: Which results are given for `CC1(C)CC[C@]2(C(=O)O)CC[C@]3(C)C(=CC[C@@H]4[C@@]5(C)CCC(=O)C(C)(C)[C@@H]5CC[C@]43C)[C@@H]2C1` [OLEANONIC ACID]?
A: selectivity ratio [1]: 7.3; IC50 (H9 cells (Homo sapiens); [4]): 0.8 µg/mL (≈ 1.76 µM); EC50 [2]: 0.11 µg/mL (≈ 0.242 µM)

Q: With `C[C@@H]1CC[C@]2(C(=O)O)CC[C@]3(C)C(=CC[C@@H]4[C@@]5(C)CC[C@H](O)C(C)(C)[C@@H]5CC[C@]43C)[C@@H]2[C@]1(C)O` [POMOLIC ACID] as the molecule, how does the selectivity ratio [1] read?
A: 16.6

Q: What about the IC50 (H9 cells (Homo sapiens); [4]) of the same molecule?
A: 23.3 µg/mL (≈ 49.3 µM)

Q: What about the EC50 [2] of the same molecule?
A: 1.4 µg/mL (≈ 2.96 µM)

Q: With `C[C@@H]1CC[C@]2(C(=O)O)CC[C@]3(C)C(=CC[C@@H]4[C@@]5(C)C[C@@H](O)[C@H](O)C(C)(C)[C@@H]5CC[C@]43C)[C@@H]2[C@]1(C)O` [TOMENTIC ACID] as the molecule, how does the IC50 (H9 cells (Homo sapiens); [4]) read?
A: 15 µg/mL (≈ 30.7 µM)

Q: What about the Activity [3] of the same molecule?
A: Not Active

Q: With `C[C@H]1[C@H](C)CC[C@]2(C(=O)O)CC[C@]3(C)C(=CC[C@@H]4[C@@]5(C)CC[C@H](O)C(C)(C)[C@@H]5CC[C@]43C)[C@H]12` [URSOLIC ACID] as the molecule, how does the selectivity ratio [1] read?
A: 3.3

Q: And the IC50 (H9 cells (Homo sapiens); [4])?
A: 6.5 µg/mL (≈ 14.2 µM)

Q: What about the EC50 [2] of the same molecule?
A: 2 µg/mL (≈ 4.38 µM)
